Experimental data from ChEMBL document CHEMBL1649306, “Arylimidamide DB766, a potential chemotherapeutic candidate for Chagas' disease treatment” (Antimicrob Agents Chemother, 2010).
Activity calls are given as the source filed them. The calls are words filed in the database; no cut-off is given here.

Tests used:
Trypanosoma cruzi [1] = assay: Antitrypanosomal activity against bloodstream forms of Trypanosoma cruzi Y after 24 hrs by light microscopy in presence of 50% mouse blood; type: functional, organism-based
Procedure, shortened: (§1)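 Bloodstream trypomastigotes kept at 4°C for 24 h in freshly isolated 50% mouse blood with serial dilutions (up to 32 μM). Motile live parasites counted in a Neubauer chamber by light microscopy; IC50 calculated as concentration reducing parasite number by 50%.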

Trypanosoma cruzi [2] = assay: Antitrypanosomal activity against bloodstream forms of Trypanosoma cruzi YuYu after 24 hrs by light microscopy in presence of 50% mouse blood; type: functional, organism-based; procedure, shortened: as §1
Trypanosoma cruzi [3] = assay: Antitrypanosomal activity against bloodstream forms of Trypanosoma cruzi Columbian after 24 hrs by light microscopy in presence of 50% mouse blood; type: functional, organism-based; procedure, shortened: as §1
Trypanosoma cruzi [4] = assay: Antitrypanosomal activity against bloodstream forms of Trypanosoma cruzi CL after 24 hrs by light microscopy in presence of 50% mouse blood; type: functional, organism-based; procedure, shortened: as §1
Mus musculus [5] = assay: Toxicity in […](H-2k) mouse assessed as effect on creatine kinase level at 100 mg/kg/day, po; type: organism-based; design: route oral; details: in vivo
Trypanosoma cruzi [6] = assay: Antitrypanosomal activity against Trypanosoma cruzi Y infected in Swiss-Webster mouse assessed as decrease in parasite-induced weight loss at 100 mg/kg/day, ip administered 5 days post-infection for 10 consecutive days measured on day 120; type: functional, organism-based
Procedure, shortened: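 Body weight of infected, treated mice followed from 0 to 120 dpi.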

Mus musculus [7] = assay: Cardiotoxicity in […] mouse assessed as effect on heart rate level at 100 mg/kg/day, po; type: toxicity, organism-based; design: route oral; details: in vivo
Procedure, shortened: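 Colombian strain, 5 × 10³ bloodstream forms i.p. into male C3H/He mice; 100 mg/kg/day given i.p. or by gavage (0.1 ml) daily for 10 doses from parasitemia onset. Mice sedated with diazepam (20 mg/kg i.p.), supine; eight-lead ECG from subcutaneous limb needle electrodes plus precordial lead II. Signal-averaged ECG; heart rate as beats per minute.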

Trypanosoma cruzi [8] = assay: Antitrypanosomal activity against Trypanosoma cruzi Y bloodstream forms infected in Swiss-Webster mouse assessed as decrease in parasite load at 100 mg/kg/day, po administered 5 days postinfection for 10 alternate days measured after 31 days; type: functional; design: scale not given: the % may be the effect or the level left
Procedure, shortened: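 Male Swiss mice infected with 10^4 Y strain bloodstream forms and treated every other day with 100 mg/kg/day, reference drug by gavage. Parasitemia measured by the Pizzi-Brener method.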

Mus musculus [9] = assay: Cytotoxicity against Swiss-Webster mouse assessed as effect on creatine kinase at 100 mg/kg/day measured after 14 days postinfection; type: organism-based; details: in vivo, 336 h
Mus musculus [10] = assay: Hepatotoxicity against Swiss-Webster mouse assessed as GPT at 100 mg/kg/day measured after 14 days postinfection; type: toxicity, organism-based; details: in vivo, 336 h
[11] = Toxicity in […](H-2k) mouse assessed as mortality at cumulative dose of 100 mg/kg, po measured after 48 hrs; type: organism-based; design: dose 100 mg/kg, route oral; details: in vivo, read-out: Activity
Trypanosoma cruzi [12] = assay: Antitrypanosomal activity against Trypanosoma cruzi Y epimastigotes after 24 hrs by light microscopy; type: functional, organism-based
Procedure, shortened: (§2)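 Epimastigotes from 5-day exponential cultures, 5 × 10^6 parasites/ml in LIT medium, incubated at 28°C up to 96 h with DB766 0 to 32 μM or Bz 0 to 250 μM. Counted daily in a Neubauer chamber. IC50 averaged from at least three determinations in duplicate.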

Trypanosoma cruzi [13] = assay: Antitrypanosomal activity against Trypanosoma cruzi 855 epimastigotes after 24 hrs by light microscopy; type: functional, organism-based; details: Trypanosoma cruzi, 855, 24 h; procedure, shortened: as §2
Trypanosoma cruzi [14] = assay: Antitrypanosomal activity against Trypanosoma cruzi 875 epimastigotes after 24 hrs by light microscopy; type: functional, organism-based; details: Trypanosoma cruzi, 875, 24 h; procedure, shortened: as §2
Trypanosoma cruzi [15] = assay: Antitrypanosomal activity against Trypanosoma cruzi 956 epimastigotes after 24 hrs by light microscopy; type: functional, organism-based; details: Trypanosoma cruzi, 956, 24 h; procedure, shortened: as §2
Trypanosoma cruzi [16] = assay: Antitrypanosomal activity against Trypanosoma cruzi 958 epimastigotes after 24 hrs by light microscopy; type: functional, organism-based; details: Trypanosoma cruzi, 958, 24 h; procedure, shortened: as §2
Trypanosoma cruzi [17] = assay: Antitrypanosomal activity against Trypanosoma cruzi 960 epimastigotes after 24 hrs by light microscopy; type: functional, organism-based; details: Trypanosoma cruzi, 960, 24 h; procedure, shortened: as §2
Trypanosoma cruzi [18] = assay: Antitrypanosomal activity against Trypanosoma cruzi MS1523 epimastigotes after 24 hrs by light microscopy; type: functional, organism-based; details: MS1523, 24 h; procedure, shortened: as §2
Trypanosoma cruzi [19] = assay: Antitrypanosomal activity against Trypanosoma cruzi RBVIII epimastigotes after 24 hrs by light microscopy; type: functional, organism-based; procedure, shortened: as §2
Mus musculus [20] = assay: Toxicity in […](H-2k) mouse assessed as mortality at cumulative dose of 200 mg/kg, ip measured after 48 hrs; type: organism-based; design: dose 200 mg/kg, route intraperitoneal; details: in vivo
Procedure, shortened: (§3)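 Uninfected 8–10-week-old female and male Swiss Webster and C3H/He (H-2k) mice injected i.p. on day 1 every 2 h with escalating doses: 5, 15, 30, 50 and 100 mg/kg (cumulative 20, 50, 100, 200 mg/kg). Toxic and subtoxic signs inspected on days 2–3 per OECD guidelines; tolerated dose set at 48 h.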

Mus musculus [21] = assay: Toxicity in female Swiss-Webster mouse assessed as mortality at cumulative dose of 200 mg/kg, ip measured after 48 hrs; type: organism-based; design: dose 200 mg/kg, route intraperitoneal; details: in vivo; procedure, shortened: as §3
Mus musculus [22] = assay: Toxicity in male Swiss-Webster mouse assessed as mortality at cumulative dose of 200 mg/kg, ip measured after 48 hrs; type: organism-based; design: dose 200 mg/kg, route intraperitoneal; details: in vivo; procedure, shortened: as §3
Mus musculus [23] = assay: Toxicity in male Swiss-Webster mouse assessed as weight loss at cumulative dose of 200 mg/kg, ip measured after 48 hrs; type: organism-based; design: dose 200 mg/kg, route intraperitoneal; details: in vivo
Procedure, shortened: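 Acute toxicity in 8–10-week-old Swiss Webster mice. i.p. injections every 2 h of 5, 15, 30, 50 and 100 mg/kg (cumulative 200 mg/kg) on day 1. Toxic and subtoxic signs inspected on days 2 and 3 per OECD guidelines; outcome read 48 h after injection.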

Trypanosoma cruzi [24] = assay: Antitrypanosomal activity against Trypanosoma cruzi Y bloodstream forms infected in Swiss-Webster mouse assessed as decrease in parasite load at 100 mg/kg/day, po administered 8 days postinfection measured on day 2; type: functional, organism-based
Procedure, shortened: (§4)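 Male Swiss mice infected i.p. with 10^4 Y strain bloodstream forms. Given 0.2 ml i.p. at 5 and 8 dpi, or daily for 10 days from 5 dpi; reference drug given by gavage. Parasitemia measured by the Pizzi-Brener method, cumulative mortality checked daily to 120 dpi, n ≥ 6 per group.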

Trypanosoma cruzi [25] = assay: Antitrypanosomal activity against Trypanosoma cruzi Y bloodstream forms infected in Swiss-Webster mouse assessed as survival of mouse at 100 mg/kg/day, ip administered 8 days postinfection measured on day 120; type: functional, organism-based; procedure, shortened: as §4
Trypanosoma cruzi [26] = assay: Antitrypanosomal activity against Trypanosoma cruzi Columbian bloodstream forms infected in C3H mouse assessed as decrease in parasite load at 100 mg/kg/day, ip administered 21 days postinfection measured on day 46; type: functional, organism-based
Procedure, shortened: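 C3H/He mice infected i.p. with 10^2 Colombian strain bloodstream forms. Treatment started at parasitemia onset (21 dpi) with daily doses for 10 treatments, 0.1 ml i.p. Parasitemia measured by the Pizzi-Brener method; n ≥ 6 parasitemic mice per group.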

Mus musculus [27] = assay: Hepatotoxicity in Swiss-Webster mouse assessed as effect on GPT level at 25 mg/kg/day, ip administered 21 days postinfection measured on day 120; type: toxicity, organism-based; design: route intraperitoneal; details: in vivo, 504 h
Mus musculus [28] = assay: Hepatotoxicity in Swiss-Webster mouse assessed as effect on GPT level at 50 mg/kg/day, ip administered 21 days postinfection measured on day 120; type: toxicity, organism-based; design: route intraperitoneal; details: in vivo, 504 h
Mus musculus [29] = assay: Hepatotoxicity in Swiss-Webster mouse assessed as increased GPT level at 100 mg/kg/day, ip administered 21 days postinfection measured on day 120; type: toxicity, organism-based; design: route intraperitoneal; details: in vivo, 504 h
Trypanosoma cruzi [30] = assay: Antitrypanosomal activity against Trypanosoma cruzi Columbian bloodstream forms infected in C3H mouse assessed as survival of mouse at 100 mg/kg/day, po administered 5 days postinfection for 10 consecutive days measured after 31 days; type: functional
Procedure, shortened: (§5)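 Male C3H/He (H-2k) mice infected i.p. with 5 × 10^3 Colombian-strain bloodstream trypomastigotes; only parasitemia-positive mice grouped (n ≥ 6). DB766 100 mg/kg/day given i.p. (0.1 ml) or by gavage (0.1 ml), daily for 10 treatments. Parasitemia by Pizzi-Brener method; mortality checked daily, expressed as cumulative percentage.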

Trypanosoma cruzi [31] = assay: Antitrypanosomal activity against Trypanosoma cruzi Columbian bloodstream forms infected in C3H mouse assessed as decrease in parasite load at 100 mg/kg/day, ip administered 5 days postinfection for 10 consecutive days measured after 31 days; type: functional; design: scale not given: the % may be the effect or the level left; details: route intraperitoneal
Procedure, shortened: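 C3H/He mice infected i.p. with 10^3 or 5 × 10^3 Colombian strain bloodstream forms. Treated daily for 10 days with 0.1 ml i.p. or by gavage, reference drug given by gavage. Parasitemia measured by the Pizzi-Brener method; n ≥ 6 parasitemic mice per group.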

Trypanosoma cruzi [32] = assay: Antitrypanosomal activity against Trypanosoma cruzi Columbian bloodstream forms infected in C3H mouse assessed as survival of mouse at 100 mg/kg/day, ip administered 5 days postinfection for 10 consecutive days measured after 31 days; type: functional; details: route intraperitoneal; procedure, shortened: as §5

N=C(N)c1ccc(-c2ccc(-c3ccc(C(=N)N)cc3)o2)cc1 [FURAMIDINE]
IC50 (Trypanosoma cruzi [1]): > 32 µM | IC50 (Trypanosoma cruzi [2]): > 32 µM | IC50 (Trypanosoma cruzi [3]): > 32 µM | IC50 (Trypanosoma cruzi [4]): > 32 µM

O=C(Cn1ccnc1[N+](=O)[O-])NCc1ccccc1 [BENZNIDAZOLE]
Activity (Mus musculus [5]): 68% | Activity (Trypanosoma cruzi [6]): Active | Activity (Mus musculus [7]): Non-toxic | Activity (Trypanosoma cruzi [8]): 79.4% | Activity (Mus musculus [9]): Non-toxic | Activity (Mus musculus [10]): Non-toxic | mortality at 48 h [11]: 100% | IC50 (Trypanosoma cruzi [12]): 7.65 µM | IC90 (Trypanosoma cruzi [12]): 86.6 µM | IC50 (Trypanosoma cruzi [13]): 12.6 µM | IC90 (Trypanosoma cruzi [13]): 226 µM | IC50 (Trypanosoma cruzi [14]): 7.9 µM | IC90 (Trypanosoma cruzi [14]): 196 µM | IC50 (Trypanosoma cruzi [15]): 3.96 µM | IC90 (Trypanosoma cruzi [15]): 20.4 µM | IC50 (Trypanosoma cruzi [16]): 13.7 µM | IC90 (Trypanosoma cruzi [16]): 58.3 µM | IC50 (Trypanosoma cruzi [17]): 6.44 µM | IC90 (Trypanosoma cruzi [17]): 38.2 µM | IC50 (Trypanosoma cruzi [18]): 5.3 µM | IC90 (Trypanosoma cruzi [18]): 30.6 µM | IC50 (Trypanosoma cruzi [19]): 5.06 µM | IC90 (Trypanosoma cruzi [19]): 35.7 µM | Activity (Mus musculus [20]): Non-toxic | Activity (Mus musculus [21]): Non-toxic | Activity (Mus musculus [22]): Non-toxic | Activity (Mus musculus [23]): 7% | Activity (Trypanosoma cruzi [24]): inactive | Activity (Trypanosoma cruzi [25]): inactive | Activity (Trypanosoma cruzi [26]): inactive | Activity (Mus musculus [27]): Non-toxic | Activity (Mus musculus [28]): Non-toxic | Activity (Mus musculus [29]): Toxic | Activity (Trypanosoma cruzi [30]): 100% | Activity (Trypanosoma cruzi [31]): 100% | Activity (Trypanosoma cruzi [32]): 99%
